Each structure is given as a SMILES string. The source made the active and inactive calls. The calls are words filed in the database; no cut-off is given here.

From ChEMBL document CHEMBL1255259, “Phosphorothioate-modified oligodeoxynucleotides inhibit human cytomegalovirus replication by blocking virus entry” (Antimicrob Agents Chemother, 2008) come the findings set out here.

Data set [1] deals with Human betaherpesvirus 5. In words: Antimicrobial activity against Human cytomegalovirus AD169 infected in compound pretreated HELF assessed as inhibition of viral replication measured after 6 days post-infection. Type of data set: functional, organism-based. Conditions: Human betaherpesvirus 5, AD169, HELF. The essentials:
(§1)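 HELF pretreated with ODN 1 h before infection with HCMV AD169 (MOI 1); ODN kept in medium after 2 h adsorption at 37°C. At 6 days p.i., cells plus supernatants sonicated and titrated by plaque assay on HELF; plaques counted microscopically, expressed as PFU/ml (log10) or % of control. IC50/IC90 by linear regression; duplicate wells, three independent experiments, means ± SD.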

Data set [2] concerns unidentified adenovirus. In words: Antimicrobial activity against unidentified adenovirus infected in compound pretreated HELF assessed as inhibition of viral replication. It is filed as functional, organism-based. The essentials:
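HELF pretreated 1 h with ODN (0.1 or 1 μM), infected with an adenovirus clinical isolate (MOI 1); ODN kept after 2 h adsorption. Harvest at 4 days p.i., sonication, plaque titration on HELF. Means ± SD, three experiments.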

The subject of data set [3] is Human alphaherpesvirus 1. The experiment in a line: Antimicrobial activity against Human herpesvirus 1 infected in compound pretreated HELF assessed as inhibition of viral replication at 0.1 uM. It is filed as functional, organism-based. The gist of the method:
(§2)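 HELF pretreated with ODN (0.1 or 1 μM) 1 h before infection with a clinical HSV-1 isolate at MOI 0.1; ODN kept in medium after 2 h adsorption. Harvest at 48 h p.i., sonication, plaque titration on Vero cells. Means ± SD of three independent experiments.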

Data set [4] relates to Human betaherpesvirus 5. The experiment in a line: Antimicrobial activity against Human cytomegalovirus AD169 infected in HELF assessed as inhibition of viral replication at 0.1 uM measured after 6 days post-infection. Type of data set: functional, organism-based.
The test system of data set [5] is Human betaherpesvirus 5. The experiment in a line: Antimicrobial activity against Human cytomegalovirus AD169 infected in 1 uM compound pretreated HELF assessed as inhibition of viral replication measured after 6 days post-infection. Type of data set: functional, organism-based. The essentials:
as §1

The subject of data set [6] is Human betaherpesvirus 5. In words: Antimicrobial activity against 0.1 uM compound pretreated Human cytomegalovirus AD169 infected in HELF assessed as reduction in viral titer 37 degC. It is filed as functional, organism-based. The essentials: (§3)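 HCMV AD169 (10^4 PFU) incubated with ODN at 0.1 μM at 4 or 37°C for various times; samples then diluted to bring ODN below an antivirally active level; residual infectivity titrated by plaque assay on HELF. Means ± SD of three independent experiments.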

Data set [7] relates to Vesicular stomatitis Indiana virus. In words: Antimicrobial activity against Vesicular stomatitis Indiana virus infected in compound pretreated HELF assessed as inhibition of viral replication. Type of data set: functional, organism-based. The gist of the method: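 HELFs exposed to ODN (0.1 or 1 μM) for 1 h, then infected with VSV serotype Indiana at MOI 1 (2 h adsorption, 37°C). ODN kept in the medium until 48 h p.i. Cells and supernatants were pooled, sonicated and titrated by plaque assay on HELFs. Data are means ± standard deviations of three independent experiments, duplicate wells.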

Data set [8] concerns Human alphaherpesvirus 1. In words: Antimicrobial activity against Human herpesvirus 1 infected in compound pretreated HELF assessed as inhibition of viral replication at 1 uM. It is filed as functional, organism-based. The essentials:
as §2

The subject of data set [9] is Human betaherpesvirus 5. In words: Antimicrobial activity against Human cytomegalovirus TB40 expressing EGPF tagged UL32 infected in HELF assessed as inhibition of inhibition of viral adsorption at 0.1 uM after 2 hrs by fluorescence microscopy. It is filed as functional, organism-based. The gist of the method: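 Prechilled HELF on coverslips exposed to ODN (0.1 μM) or heparin (30 μg/ml) 1 h at 4°C, then infected with HCMV TB40 UL32-EGFP (MOI 20) 2 h at 4°C to permit attachment only. Washed in ice-cold PBS, fixed in 4% formaldehyde, propidium iodide counterstain; green virions imaged by confocal fluorescence microscopy. Done twice.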

The subject of data set [10] is Human betaherpesvirus 5. In words: Antimicrobial activity against Human cytomegalovirus AD169 infected in HELF assessed as inhibition of viral replication at 1 uM measured after 6 days post-infection. It is filed as functional, organism-based.
A short description of data set [11]: Cytotoxicity against HELF assessed as cell viability after 6 days by MTT assay. Type of data set: cell-based. Conditions: human, HELF cells. The essentials: (§4)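 HELF exposed to rising ODN concentrations (up to 10 μM) for 6 days; viable cells measured by MTT. CC50 taken as concentration that cuts viability to 50%.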
The test system of data set [12] is Human betaherpesvirus 5. In words: Antimicrobial activity against Human cytomegalovirus AD169 infected in 0.1 uM compound pretreated HELF assessed as inhibition of viral replication measured after 6 days post-infection. It is filed as functional, organism-based. The gist of the method:
as §1

A short description of data set [13]: Cytotoxicity against HELF assessed as cell viability by MTT assay after 6 days at <=10 uM. It is filed as cell-based. Conditions: human, 144 h. The gist of the method: as §4
In general terms: Tetrazolium dyes change colour on reduction, which living cells bring about.

Data set [14] concerns Human betaherpesvirus 5. The experiment in a line: Antimicrobial activity against 0.1 uM compound pretreated Human cytomegalovirus AD169 infected in HELF assessed as reduction in viral titer at 4 degC. It is filed as functional, organism-based. The essentials: as §3

By IC50 is commonly meant the concentration that inhibits the measured activity by half. The term IC90 denotes the concentration at which the effect reaches the 90% level. The term CC50 denotes the concentration at which the toxic effect on the cells reaches its halfway point. On to `Cc1cn([C@H]2C[C@H](OP(O)(O)=S)[C@@H](COP(O)(=S)O[C@H]3C[C@H](n4cc(C)c(=O)[nH]c4=O)O[C@@H]3COP(O)(=S)O[C@H]3[C@@H](O)[C@H](n4cnc5c(=O)[nH]c(N)nc54)O[C@@H]3COP(O)(=S)O[C@H]3[C@@H](O)[C@H](n4ccc(N)nc4=O)O[C@@H]3COP(O)(=S)O[C@H]3C[C@H](n4cc(C)c(=O)[nH]c4=O)O[C@@H]3COP(O)(=S)O[C@H]3[C@@H](O)[C@H](n4cnc5c(=O)[nH]c(N)nc54)O[C@@H]3COP(O)(=S)O[C@H]3C[C@H](n4cc(C)c(=O)[nH]c4=O)O[C@@H]3COP(O)(=S)O[C@H]3C[C@H](n4cc(C)c(=O)[nH]c4=O)O[C@@H]3COP(O)(=S)O[C@H]3C[C@H](n4cc(C)c(=O)[nH]c4=O)O[C@@H]3COP(O)(=S)O[C@H]3C[C@H](n4cc(C)c(=O)[nH]c4=O)O[C@@H]3COP(O)(=S)O[C@H]3[C@@H](O)[C@H](n4cnc5c(=O)[nH]c(N)nc54)O[C@@H]3COP(O)(=S)O[C@H]3[C@@H](O)[C@H](n4ccc(N)nc4=O)O[C@@H]3COP(O)(=S)O[C@H]3C[C@H](n4cc(C)c(=O)[nH]c4=O)O[C@@H]3COP(O)(=S)O[C@H]3[C@@H](O)[C@H](n4cnc5c(=O)[nH]c(N)nc54)O[C@@H]3COP(O)(=S)O[C@H]3C[C@H](n4cc(C)c(=O)[nH]c4=O)O[C@@H]3COP(O)(=S)O[C@H]3C[C@H](n4cc(C)c(=O)[nH]c4=O)O[C@@H]3COP(O)(=S)O[C@H]3[C@@H](O)[C@H](n4cnc5c(=O)[nH]c(N)nc54)O[C@@H]3COP(O)(=S)O[C@H]3[C@@H](O)[C@H](n4ccc(N)nc4=O)O[C@@H]3COP(O)(=S)O[C@H]3C[C@H](n4cc(C)c(=O)[nH]c4=O)O[C@@H]3COP(O)(=S)O[C@H]3[C@@H](O)[C@H](n4cnc5c(=O)[nH]c(N)nc54)O[C@@H]3COP(O)(=S)O[C@H]3[C@@H](O)[C@H](n4ccc(N)nc4=O)O[C@@H]3COP(O)(=S)O[C@H]3C[C@H](n4cc(C)c(=O)[nH]c4=O)O[C@@H]3CO)O2)c(=O)[nH]c1=O` (some centres not stated), for which, in data set [1], the IC50 turned out to be 200 nM. Further, the IC90 in [1] amounted to 4000 nM. For the same compound, the inhibition entry in [2], in data set [3], in data set [4], in data set [6], in data set [7] and in data set [8] was “inactive” each time. Also, the inhibition entry in data set [9], in data set [10] and in data set [14] was “inactive” throughout. Further, the inhibition entry in data set [5] and in data set [12] was “Active” throughout. Also, the CC50 at 144 h in [11] is > 10000 nM. Also, the Activity result in data set [13] was “Non-toxic”.

As to `Cc1cn([C@H]2C[C@H](OP(O)(=S)OC[C@H]3O[C@@H](n4ccc(N)nc4=O)[C@H](O)[C@@H]3OP(O)(=S)OC[C@H]3O[C@@H](n4cnc5c(=O)[nH]c(N)nc54)[C@H](O)[C@@H]3OP(O)(=S)OC[C@H]3O[C@@H](n4cc(C)c(=O)[nH]c4=O)C[C@@H]3OP(O)(=S)OC[C@H]3O[C@@H](n4ccc(N)nc4=O)[C@H](O)[C@@H]3OP(O)(=S)OC[C@H]3O[C@@H](n4cnc5c(=O)[nH]c(N)nc54)[C@H](O)[C@@H]3OP(O)(=S)OC[C@H]3O[C@@H](n4cc(C)c(=O)[nH]c4=O)C[C@@H]3OP(O)(=S)OC[C@H]3O[C@@H](n4cc(C)c(=O)[nH]c4=O)C[C@@H]3OP(O)(=S)OC[C@H]3O[C@@H](n4cc(C)c(=O)[nH]c4=O)C[C@@H]3OP(O)(=S)OC[C@H]3O[C@@H](n4cc(C)c(=O)[nH]c4=O)C[C@@H]3OP(O)(=S)OC[C@H]3O[C@@H](n4cnc5c(=O)[nH]c(N)nc54)[C@H](O)[C@@H]3OP(O)(=S)OC[C@H]3O[C@@H](n4cc(C)c(=O)[nH]c4=O)C[C@@H]3OP(O)(=S)OC[C@H]3O[C@@H](n4ccc(N)nc4=O)[C@H](O)[C@@H]3OP(O)(=S)OC[C@H]3O[C@@H](n4cnc5c(=O)[nH]c(N)nc54)[C@H](O)[C@@H]3OP(O)(=S)OC[C@H]3O[C@@H](n4cc(C)c(=O)[nH]c4=O)C[C@@H]3OP(O)(=S)OC[C@H]3O[C@@H](n4cc(C)c(=O)[nH]c4=O)C[C@@H]3OP(O)(=S)OC[C@H]3O[C@@H](n4cc(C)c(=O)[nH]c4=O)C[C@@H]3OP(O)(=S)OC[C@H]3O[C@@H](n4cc(C)c(=O)[nH]c4=O)C[C@@H]3OP(O)(=S)OC[C@H]3O[C@@H](n4cc(C)c(=O)[nH]c4=O)C[C@@H]3OP(O)(=S)OC[C@H]3O[C@@H](n4cc(C)c(=O)[nH]c4=O)C[C@@H]3OP(O)(=S)OC[C@H]3O[C@@H](n4cc(C)c(=O)[nH]c4=O)C[C@@H]3OP(O)(=S)OC[C@H]3O[C@@H](n4ccc(N)nc4=O)[C@H](O)[C@@H]3OP(O)(=S)OC[C@H]3O[C@@H](n4cnc5c(=O)[nH]c(N)nc54)[C@H](O)[C@@H]3OP(O)(=S)OC[C@H]3O[C@@H](n4cnc5c(N)ncnc54)[C@H](O)[C@@H]3OP(O)(O)=S)[C@@H](CO)O2)c(=O)[nH]c1=O` (some centres not stated), in [1], the IC50 is 20 nM. Further, in data set [1], the IC90 was 100 nM. In addition, the inhibition result in [3], in [4], in [6], in data set [8], in data set [10] and in [14] was “inactive” in each case. For the same compound, the inhibition result in [5] and in [12] was “Active” throughout. Further, the CC50 at 144 h in [11] is > 10000 nM. Besides, the Activity entry in data set [13] is “Non-toxic”.
